TAG inh: reduces triacylglycerol accumulation in H9c2 cells. hit rate 0.66% among 230,000. Nile Red lipid (TAG) fluorescence; cells loaded with 200 µM oleic acid. inhibition, % at 12.5 µM;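 active = pattern-corrected inhibition of lipid staining of at least 50% with the nuclear-stain viability signal not falling by more than 50%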;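 also: 0% = DMSO wells and 100% = triacsin C control wells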
MC4R ag barr: human MC4R agonism via beta-arrestin | U2OS MC4R beta-arrestin complementation, luminescence; percent of melanotan II response, DMSO zero | activation, % at 8.9 µM | AID 540308 | hit rate 0.98% among 360,000 | P32245;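 active = activation above a per-plate cutoff, the mean activation of sample wells on that plate plus 3 SD, cut at about 8% in these data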
Target sequence (P32245 whole entry, looked up): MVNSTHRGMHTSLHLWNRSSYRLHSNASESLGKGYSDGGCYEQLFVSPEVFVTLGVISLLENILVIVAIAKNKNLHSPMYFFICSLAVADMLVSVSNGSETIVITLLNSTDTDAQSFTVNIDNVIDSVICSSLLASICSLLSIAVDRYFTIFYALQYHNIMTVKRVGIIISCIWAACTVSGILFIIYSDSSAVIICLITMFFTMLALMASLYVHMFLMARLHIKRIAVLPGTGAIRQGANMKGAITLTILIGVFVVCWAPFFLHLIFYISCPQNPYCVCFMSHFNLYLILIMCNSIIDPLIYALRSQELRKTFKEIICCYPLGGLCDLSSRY
Calb FLC: affects C. albicans growth with fluconazole; growth inhibition, % (no concentration beside the values); C. albicans CaCi-2 + fluconazole, Alamar Blue growth, 48 h; hit rate 0.57% among 300,000;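 active = growth inhibition above about 58% in most replicates, limit read from the data, passing the limit was not always enough; inconclusive = exactly half the replicates above a set limit; inactive = most replicates below a set limit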;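 also: all wells also contain fluconazole at 8 µg/ml as a sub-toxic cotreatment; 0% = median of DMSO wells and 100% = median of geldanamycin control wells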
GalR3 antag: antagonists of human GalR3 | hit rate 0.44% among 360,000 | inhibition, % at 3 µM | AID 651719 | O60755 | HEK293 GalR3-CNG cAMP membrane potential fluorescence; galR3 body fused to GalR1 C-terminus;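 active = inhibition above the screen-wide average plus 3 SD, cut at about 13% in these data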;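 also: forskolin and galanin both at EC90 stimulate the cells; cAMP rise reported by CNG channel membrane potential dye signal; 0% = forskolin plus galanin with DMSO and 100% = forskolin alone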
Target sequence (O60755 1-299 limits assumed): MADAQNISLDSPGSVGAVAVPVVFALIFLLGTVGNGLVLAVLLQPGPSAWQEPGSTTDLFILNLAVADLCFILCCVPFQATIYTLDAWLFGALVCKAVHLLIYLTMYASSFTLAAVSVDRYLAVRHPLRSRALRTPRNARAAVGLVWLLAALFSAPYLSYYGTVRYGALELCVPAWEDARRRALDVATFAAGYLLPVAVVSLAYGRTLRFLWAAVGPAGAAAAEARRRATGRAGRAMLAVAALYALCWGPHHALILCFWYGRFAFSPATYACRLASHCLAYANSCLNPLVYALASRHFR
MC4R antag cAMP: antagonists of human melanocortin 4 receptor (MC4R). inhibition, % at 6.5 µM. hit rate 0.48% among 360,000. P32245. MC4R-expressing cells, MTII-stimulated cAMP, LANCE TR-FRET;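 active = inhibition above its plate's cutoff, the mean of tested wells on that plate plus 3 SD, cut at about 29% in these data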;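 also: 0% = Melanotan II alone and 100% = Melanotan II plus saturating MCL0020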
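Assay system: human MC4R-expressing U2OS cells; reagent: Melanotan II stimulation of cells; dosing: 6.5 µM single dose; timing: compound 30 min, challenge 1 h, detection 1 h; signal: TR-FRET cAMP assay; replicates: one well per compound, no replicates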
Efflux pump mplx: blocks antifungal efflux pumps in multiplex yeast assay; inhibition, % at 10 µM; hit rate 0.44% among 330,000; S. cerevisiae Candida pump triplex, Nile Red efflux;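 active = plate passing quality check with inhibition over a set limit, or well fluorescence over plate mean plus 4 SD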;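 also: Nile Red retained in pooled yeast measured as flow cytometry median fluorescence; 0% = buffer negative control and 100% = Enniatin B positive control; higher means more Nile Red kept so more efflux inhibition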
MC4R barr ag: human MC4R beta-arrestin agonism confirmation; AID 602192; hit rate 31% among 2,400; U2OS MC4R beta-arrestin recruitment, luminescence; scaled DMSO 0%, Melanotan II 100%; activation, % at 8.9 µM; shares compounds with MC4R ag barr;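 active = mean activation across replicates above the hit cutoff set in the earlier primary screen, cut at about 8% in these data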
MOR-DOR barr ag: OPRM1-OPRD1 heterodimer agonism counter-screen | AID 602194 | activation, % at 9.2 µM | shares compounds with MC4R ag barr | hit rate 5.8% among 2,400 | U2OS PathHunter beta-arrestin, beta-gal luminescence; percent of deltorphin B response, DMSO zero;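 active = mean activation across replicates exceeds the hit threshold derived in the earlier primary screen, cut at about 18% in these data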;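 also: 100% = deltorphin B at 0.9 µM final and 0% = DMSO alone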
* marks the source's active call; other numbers are inactive results; ? = inconclusive; nt = no result shown. Rows were chosen to be rich in hits. Some 2.9% of all compounds tested hit in one or more screens of this group.

SMILES | TAG inh | MC4R ag barr | Calb FLC | GalR3 antag | MC4R antag cAMP | Efflux pump mplx | MC4R barr ag | MOR-DOR barr ag
CN(C)c1ccc(/C=N/n2c(C3CCCCC3)n[nH]c2=S)cc1 | nt | -1 | 15 | -8 | 1 | 0 | nt | nt
O=C(O)c1ccccc1C(=O)N1CCc2c([nH]c3ccccc23)C1C(F)(F)F (stereo not given) | -4 | -1 | -1 | -3 | -5 | 0 | nt | nt
CCOc1ccc(S(=O)(=O)N2CCc3ccccc3C2)cc1 | nt | -2 | 3 | -2 | 0 | 0 | nt | nt
O=c1[nH]c(CSc2nnc(Nc3ccccc3)s2)nc2ccccc12 | -14 | 9.7* | 4 | -7 | 6 | 0 | 2 | 3
COc1ccc(-c2cc(C#N)nc(Oc3ccc(Cl)cc3)n2)cc1 | -53 | 11* | 5 | -5 | 2 | 0 | 2 | 3
CCC(CC)C(C(=O)NCc1ccccc1)N(C)Cc1ccc(Cl)c(Cl)c1 (stereo not given) | nt | nt | nt | -7 | nt | nt | nt | nt
NC(=O)CC(NC(=O)c1ccccc1)c1ccc(NCCc2cccc(F)c2)c([N+](=O)[O-])c1 (stereo not given) | nt | -1 | 10 | -6 | 5 | 0 | nt | nt
COc1ccccc1CC(=O)Nc1ccc(-c2noc(COc3ccc(Br)cc3)n2)cc1 | nt | 26* | -10 | -5 | 9 | 0 | 8 | 19*
O=c1c2cc(N3CCOCC3)ccc2[nH]c(=S)n1CCc1ccccc1 | 13 | -1 | 2 | 2 | 9 | 0 | nt | nt
CCSCc1nnc(SCC(=O)Nc2nccs2)n1CC | 15 | -1 | 13 | 1 | 11 | 0 | nt | nt
Cc1cc(NC(=O)Cc2csc(-c3ccccc3)n2)ccc1Br | nt | 15* | 0 | -14 | 15 | 0 | 3 | 7
COC(=O)c1ccccc1NC(=O)C1CC(c2ccccc2O)=NO1 (stereo not given) | nt | 14* | -7 | 1 | 6 | 0 | -2 | 4
CNC(=O)c1ccc(Nc2nnc(-c3ccc(C(N)=O)cc3)c3ccccc23)cc1 | nt | 0 | -2 | -8 | -9 | 0 | nt | nt
O=C(N/N=C1/CC(c2ccccc2)Oc2ccccc21)C1CC1 (stereo not given) | nt | 9.6* | 17 | -9 | 10 | 0 | 8.7* | 9
Cc1ccc(Oc2ccc(Cl)cc2NC(=O)c2ccc(F)cc2F)cc1 | -13 | 11* | -8 | -6 | -1 | 0 | 1 | 2
CC12C=CC(=O)C=C1CCC1C3CCC(O)(C(=O)CO)C3(C)CC(O)C12F (stereo not given) | 35 | -2 | nt | -5 | 0 | nt | nt | nt
Cc1nc2c(OCc3ccc(C(F)(F)F)cc3)cccn2c1N(C)CC1CC1 | -7 | -3 | nt | -4 | 17 | nt | nt | nt
O=[N+]([O-])c1cc(S(=O)(=O)N2CCCC2)ccc1N/N=C/c1cccs1 | 8 | 20* | -2 | -3 | -7 | 0 | 2 | 4
COc1ccc(NC(=O)Cc2c(SC)c3ccccc3n2Cc2ccccc2)cc1 | 35 | 24* | -3 | -3 | 9 | 0 | 2 | 10
CCOC(=O)C1=C(C(=O)OCC)C2N(Cc3ccc(Br)cc3)c3ccccc3[C@@]23C[C@@H](C(=O)OC)N(S(=O)(=O)c2ccc(C(F)(F)F)cc2)C3=N1 (stereo not given in full) | nt | nt | nt | -1 | nt | nt | nt | nt
CC1(C(=O)NCc2ccc3c(c2)OCO3)CCN1C(=O)C1(c2ccc(Cl)cc2)CC1 (stereo not given) | 3 | -3 | nt | -7 | 0 | nt | nt | nt
COCCn1cnnc1SCC(=O)Nc1cccc(S(=O)(=O)N(C)c2ccccc2)c1 | 17 | -1 | 9 | -5 | 1 | 0 | nt | nt
CSc1ccccc1NC(=O)C1CC(c2ccccc2O)=NO1 (stereo not given) | nt | 1 | 12 | -1 | 3 | 0 | nt | nt
Cc1occc1C(=O)NNC(=O)c1ccc(F)cc1 | -9 | -2 | -1 | 1 | 4 | 0 | nt | nt
CCOc1ccc(-c2cc(NC(=O)Cn3ncc4c3-c3ccccc3OC4)on2)cc1OCC | -5 | 16* | 12 | nt | 8 | 0 | 3 | 8
SMILES | TAG inh | MC4R ag barr | Calb FLC | GalR3 antag | MC4R antag cAMP | Efflux pump mplx | MC4R barr ag | MOR-DOR barr ag
c1ccc(-c2csc(Nc3nc(N4CCOCC4)nc(N4CCOCC4)n3)n2)cc1 | nt | 14* | 1 | 3 | 21 | 0 | 11* | 3
O=C1NC[C@@H](CCCCN2CCN(CCc3ccccc3)C(=O)C2=O)N(CCC2CCCCC2)C1=O | nt | nt | nt | -4 | nt | nt | nt | nt
O=C1COc2ccc(C(=O)COC(=O)c3sc4ccccc4c3Cl)cc2N1 | nt | 12* | -5 | -3 | 2 | 0 | 4 | 4
Cc1ccc(C(=O)NCCc2nnc(SCC(=O)Nc3nc(-c4ccccc4)cs3)n2C)cc1 | 18 | 21* | 1 | -4 | -4 | 0 | 8.9* | 3
O=C(OCc1cn([C@H]2CN(CC3CCCCC3)[C@@H](c3ccc(Cl)cc3)C[C@@H]2O)nn1)c1ccccc1 | -1 | 0 | nt | -5 | 6 | nt | nt | nt
CC(C)CCCCCCCCCCCCC(=O)NCC(=O)NC1C(C)OC(Nc2ncnc3nc[nH]c23)C(O)C1O (stereo not given) | 72* | 16* | nt | -7 | 7 | nt | 11* | 28*
COc1cccc(-c2noc(-c3ccc4c(c3)OCO4)n2)c1 | -10 | 11* | -8 | 2 | 5 | 0 | 0 | 3
O=C(CSc1nnnn1-c1ccccc1)Nc1nsc(-c2ccc(Cl)cc2)n1 | 12 | 16* | 3 | -4 | 7 | 0 | 5 | 4
O=C(CCN1C(=O)/C(=C\c2ccccc2)SC1=S)NNC(=O)c1cccnc1 | 1 | 21* | -29 | -4 | 1 | 0 | 5 | 1
O=[N+]([O-])c1cccc2nc3ccccc3c(NCCCn3ccnc3[N+](=O)[O-])c12 | -5 | -2 | nt | -8 | -6 | nt | nt | nt
COc1cc(-c2cc(NC(C)=O)c3ncc(-c4cc(OC)c(OC)c(OC)c4)n3c2)cc(OC)c1OC | 43 | 9.6* | nt | 5 | -33 | nt | 9.3* | 2
CC1(C)Oc2ccc(/C=C/C(=O)N3CCOCC3)c(O)c2C(N2CCOCC2)C1O (stereo not given) | nt | nt | 2 | nt | nt | 0 | nt | nt
COc1ccc(O)c(C(=O)c2cnc3c(c2)c(=O)[nH]c(=O)n3C)c1 | nt | 1 | 27 | 3 | 18 | 0 | nt | nt
COc1ccc(N2CCN(c3cc(C)c4ccccc4n3)CC2)cc1 | -8 | 16* | 22 | -2 | -2 | 0 | 0 | 4
COc1ccccc1-c1cnc(C(O)c2ccc(C(C)(C)C)cc2)[nH]1 (stereo not given) | 12 | 2 | nt | -6 | 6 | nt | nt | nt
Cc1cccc(NS(=O)(=O)c2ccc3[nH]c(=O)oc3c2)c1C | -1 | -1 | nt | 3 | 1 | 0 | nt | nt
COc1ccc2nc(NC(=O)CSc3nc4cccnc4n3C)sc2c1 | -27 | 17* | 3 | 2 | 7 | 0 | 37* | 7
CCC(=O)OCc1cc2cccc(C)c2[nH]c1=O | nt | 0 | 0 | -5 | 7 | 0 | nt | nt
CSCCC(NS(=O)(=O)c1ccc(Cl)cc1)C(=O)OCC(=O)c1c(C)[nH]c2ccccc12 (stereo not given) | nt | 12* | -11 | -2 | -11 | 0 | 3 | 9
